Measured values gathered from unrelated publications.
Lines come from different studies, so protocols differ.

CO[C@@H]1[C@H](OC(=O)N2CC(CCN3CCOCC3)C2)CC[C@]2(CO2)[C@H]1[C@@]1(C)O[C@@H]1CC=C(C)C
Tmax (human; plasma; subcutaneous; 1.2 mg; single dose, healthy volunteers): 0.25 h

c1cnc2ccc(Nc3nc(NC4CC4)c4nc[nH]c4n3)cc2c1
Tmax (human; plasma; oral; 800 mg/m²; patients): 5 h

CCCCOC(=O)N1CCN(C(=O)[C@H](CP(=O)(O)O)NC(=O)c2cc(N3CC[C@H](OC)C3)nc(-c3ccccc3)n2)CC1
Tmax (human; plasma; subcutaneous; 16 mg; single dose): 0.733 h

CS(=O)(=O)CCC#N
Tmax (human; plasma; oral; 1000 mg; multiple doses, once daily): 2 h

C/C(=C\c1csc(C)n1)[C@@H]1C[C@@H]2O[C@]2(C)CCC[C@H](C)[C@H](O)[C@@H](C)C(=O)C(C)(C)[C@@H](O)CC(=O)N1
Tmax (human; plasma; intravenous; 20 mg/m²; patients): 1 h

NS(=O)(=O)NCCNc1nonc1C(=NO)Nc1ccc(F)c(Br)c1
Tmax (human; plasma; oral; 400 mg; multiple doses, twice daily, steady state, patients): 2 h

COC(=O)N[C@@H](C)CNc1nccc(-c2cn(C(C)C)nc2-c2cc(Cl)cc(NS(C)(=O)=O)c2F)n1
Tmax (human; plasma; oral; 50 mg; single dose): ~1.5 h

FC(F)(F)c1ccc(CNc2ccc(Cc3c[nH]c4ncc(Cl)cc34)cn2)cn1
Tmax (human; plasma; oral; 600 mg; single dose): 2.5 h

CC(C)(O)c1ccccc1-c1ccc2[nH]c(/C=C/c3ccc(C(F)(F)F)cc3)nc2c1
Tmax (male human; plasma; oral; 30 mg; single dose, fasted): 3.03 h

Nc1cc(C(F)(F)F)c(-c2cc(N3CCOCC3)nc(N3CCOCC3)n2)cn1
Tmax (human; plasma; oral; 25 mg/day; patients): 1 h

CC(C)n1cc(C#N)c2cc(-n3cc(C(=O)O)cn3)ccc21
Tmax (human; plasma; oral; 50 mg; single dose, fasted, healthy volunteers): 3 h

O=C(O)C[C@H](O)C[C@H](O)/C=C/c1c(C2CC2)nc2ccccc2c1-c1ccc(F)cc1
Tmax (human; plasma; oral; 2 mg; single dose, fed, healthy volunteers, tablet): 1.13 h

C=CC(=O)N(C)CCOc1c(N)ncnc1-c1cc(F)cc(NC(=O)c2ccc(C3CC3)cc2F)c1C
Tmax (human; blood; oral; 1.5 mg; single dose, healthy volunteers): 0.5 h

CC(C)(Sc1ccncc1-c1ccc(C#N)c2ccccc12)C(=O)O
Tmax (male human; plasma; oral; 40 mg; single dose, fasted, healthy volunteers): 0.75 h

CCO[C@H]1CCN(Cc2c(OC)cc(C)c3[nH]ccc23)[C@H](c2ccc(C(=O)O)cc2)C1
Tmax (human; plasma; oral; 100 mg; multiple doses, twice daily, patients): 1.53 h

C#C[C@]1(COP(=O)(O)OP(=O)(O)OP(=O)(O)O)O[C@@H](n2cnc3c(N)nc(F)nc32)C[C@@H]1O
Tmax (human; plasma; oral; 15 mg; single dose): 6 h

CCc1nc(C(N)=O)c(Nc2ccc(N3CCC(N4CCN(C)CC4)CC3)c(OC)c2)nc1NC1CCOCC1
Tmax (human; plasma; oral; 200 mg; multiple doses, patients): 5.92 h

CO[C@H]1/C=C\C=C(/C)C(=O)NC2=CC(=O)C(NCCN(C)C)=C(C[C@@H](C)C[C@H](OC)[C@H](O)[C@@H](C)/C=C(\C)[C@@H]1OC(N)=O)C2=O
Tmax (human; plasma; intravenous; 27 mg/m²; patients, infusion): 0.9 h

Cc1nc(NC(=O)N2CCC[C@H]2C(N)=O)sc1-c1ccnc(C(C)(C)C(F)(F)F)c1
Tmax (human; plasma; oral; 180 mg; patients): 2.46 h

CC(C)[C@](O)(c1ccc2cc(OC(F)F)c(OC(F)F)cc2c1)c1c[nH]nn1
Tmax (female human; plasma; oral; 750 mg; single dose): 3 h

CCc1nc2c(C)cc(N3CCN(CC(=O)N4CC(O)C4)CC3)cn2c1N(C)c1nc(-c2ccc(F)cc2)c(C#N)s1
Tmax (human; plasma; oral; 150 mg; fed, healthy volunteers): 1 h

O=C(Nc1c(Cl)cncc1Cl)c1ccc(OC(F)F)c(OCC2CC2)c1
Tmax (human; plasma; oral; 0.25 mg; single dose): 0.75 h

CNCC[C@H](Oc1cccc2ccccc12)c1cccs1
Tmax (female human; plasma; oral; 30 mg; multiple doses, once daily): 4.7 h

COc1ccc([C@@H]2CN(C(=O)[C@@H](O)CO)C[C@@]2(C)[C@@H](C)O)cc1OC1CN(c2ccc(C)cn2)C1
Tmax (human; plasma; oral; 30 mg; single dose, healthy volunteers): 3.88 h

CCCOc1ccc([C@H]2CNC(=O)N2c2ccc3[nH]cnc3c2)cc1
Tmax (human; plasma; oral; 200 mg; single dose, fed, healthy volunteers): 2 h

C[C@@]1(c2cc(NC(=O)c3ccc(C#N)cn3)ccc2F)C=CSC(N)=N1
Tmax (male human; plasma; oral; 1 mg; single dose): 0.75 h

Cn1cc(-c2ccc(S(=O)(=O)[C@@H]3C[C@@H](C(=O)NC4(C#N)CC4)N(C(=O)C4(C(F)(F)F)CC4)C3)c(C(F)(F)F)c2)cn1
Tmax (human; plasma; oral; 10 mg; single dose, fasted, healthy volunteers): 4.5 h

Oc1cc(O)c2c(c1)O[C@@H](c1ccc(O)c(O)c1)[C@@H](O)C2
Tmax (human; plasma; oral; 10 mg; single dose): 1 h

COc1cc(N2CCC(N3CCN(C)CC3)CC2)ccc1Nc1ncnc(Nc2ccccc2S(=O)(=O)C(C)C)n1
Tmax (human; plasma; oral; 25 mg; multiple doses, patients): 2.48 h

C[C@@H](Nc1cc(F)cc(F)c1)c1cc(C(=O)N(C)C)cc2c(=O)cc(N3CCOCC3)oc12
Tmax (human; plasma; oral; 240 mg; single dose, patients): 1.75 h

CC(=O)Oc1ccccc1C(=O)O
Tmax (human; plasma; oral; 650 mg; healthy volunteers): 2.5 h
